Reference: ChEMBL document CHEMBL4196187, “Peloruside E (22-Norpeloruside A), a Pelorusane Macrolide from the New Zealand Marine Sponge Mycale hentscheli, Retains Microtubule-Stabilizing Properties” (J Nat Prod, 2018)
pIC50: −log10 of the molar value. Active and inactive are the calls of the source. The calls are words filed in the database; no cut-off is given here.

Assays:
HL-60 [1] = experiment: Cell cycle arrest in human HL60 cells assessed as accumulation at G1 phase at 100 nM after 18 hrs by propidium iodide staining based flow cytometry (reference value: 62%); format: functional
HL-60 [2] = experiment: Cell cycle arrest in human HL60 cells assessed as accumulation at S phase at 500 nM after 18 hrs by propidium iodide staining based flow cytometry (reference value: 20%); format: functional
Sus scrofa = species: Sus scrofa; experiment: Induction of porcine brain tubulin polymerization at 2.8 uM measured at 1 min interval over 100 mins by fluorescence assay
HL-60 [3] = experiment: Cell cycle arrest in human HL60 cells assessed as accumulation at S phase at 100 nM after 18 hrs by propidium iodide staining based flow cytometry (reference value: 20%); format: functional
HL-60 [4] = experiment: Cell cycle arrest in human HL60 cells assessed as accumulation at G1 phase at 500 nM after 18 hrs by propidium iodide staining based flow cytometry (reference value: 62%); format: functional
HL-60 [5] = experiment: Growth inhibition of human HL60 cells after 48 hrs by MTT assay; format: functional, cell-based; conditions: HL-60, 48 h
Outline: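 Human promyelocytic leukemia HL-60 cells; MTT cell proliferation read-out after 48 h incubation. IC50 derived from n = 3 replicates, reported as SEM.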

HL-60 [6] = experiment: Cell cycle arrest in human HL60 cells assessed as accumulation at G2/M phase at 100 nM after 18 hrs by propidium iodide staining based flow cytometry (reference value: 19%); format: functional
HL-60 [7] = experiment: Cell cycle arrest in human HL60 cells assessed as accumulation at G2/M phase at 500 nM after 18 hrs by propidium iodide staining based flow cytometry (reference value: 19%); format: functional
HL-60 [8] = experiment: Cell cycle arrest in human HL60 cells assessed as accumulation at G1 phase at 1500 nM after 18 hrs by propidium iodide staining based flow cytometry (reference value: 62%); format: functional
HL-60 [9] = experiment: Cell cycle arrest in human HL60 cells assessed as accumulation at G1 phase at 300 nM after 18 hrs by propidium iodide staining based flow cytometry (reference value: 62%); format: functional
HL-60 [10] = experiment: Cell cycle arrest in human HL60 cells assessed as accumulation at S phase at 1500 nM after 18 hrs by propidium iodide staining based flow cytometry (reference value: 20%); format: functional
HL-60 [11] = experiment: Cell cycle arrest in human HL60 cells assessed as accumulation at G2/M phase at 1500 nM after 18 hrs by propidium iodide staining based flow cytometry (reference value: 19%); format: functional
HL-60 [12] = experiment: Cell cycle arrest in human HL60 cells assessed as accumulation at G2/M phase at 300 nM after 18 hrs by propidium iodide staining based flow cytometry (reference value: 19%); format: functional
HL-60 [13] = experiment: Cell cycle arrest in human HL60 cells assessed as accumulation at S phase at 300 nM after 18 hrs by propidium iodide staining based flow cytometry (reference value: 20%); format: functional
HL-60 [14] = experiment: Cell cycle arrest in human HL60 cells assessed as accumulation at G2/M phase at 1000 nM after 18 hrs by propidium iodide staining based flow cytometry (reference value: 19%); format: functional
HL-60 [15] = experiment: Cell cycle arrest in human HL60 cells assessed as accumulation at S phase at 1000 nM after 18 hrs by propidium iodide staining based flow cytometry (reference value: 20%); format: functional
HL-60 [16] = experiment: Cell cycle arrest in human HL60 cells assessed as accumulation at G1 phase at 1000 nM after 18 hrs by propidium iodide staining based flow cytometry (reference value: 62%); format: functional

| Structure (SMILES) | Activity (HL-60 [1]) [%] | Activity (HL-60 [2]) [%] | induction (Sus scrofa) | Activity (HL-60 [3]) [%] | Activity (HL-60 [4]) [%] | pIC50 (HL-60 [5]) | Activity (HL-60 [6]) [%] | Activity (HL-60 [7]) [%] | Activity (HL-60 [8]) [%] | Activity (HL-60 [9]) [%] | Activity (HL-60 [10]) [%] | Activity (HL-60 [11]) [%] | Activity (HL-60 [12]) [%] | Activity (HL-60 [13]) [%] | Activity (HL-60 [14]) [%] | Activity (HL-60 [15]) [%] | Activity (HL-60 [16]) [%] |
| --- | --- | --- | --- | --- | --- | --- | --- | --- | --- | --- | --- | --- | --- | --- | --- | --- | --- |
| CC[C@H](/C=C(/C)[C@@H]1C[C@@H](OC)C[C@H](O)C(C)(C)[C@@]2(O)O[C@@H](C[C@@H](OC)[C@H](O)C(=O)O1)C[C@@H](OC)[C@H]2O)CO | 27 | 23 | Active | 23 | 30 | 7.72 | 50 | 47 | – | – | – | – | – | – | – | – | – |
| CC[C@H](/C=C(/C)[C@@H]1C[C@@H](OC)C[C@H](O)[C@@H](C)[C@@]2(O)O[C@@H](C[C@@H](OC)[C@H](O)C(=O)O1)C[C@@H](OC)[C@H]2O)CO | – | – | – | – | – | 7.05 | – | – | 29 | 38 | 23 | 49 | 39 | 22 | – | – | – |
| CC(=O)O[C@H]1C(=O)[C@@]2(C)[C@H]([C@H](OC(=O)c3ccccc3)[C@]3(O)C[C@H](OC(=O)[C@H](O)[C@@H](NC(=O)c4ccccc4)c4ccccc4)C(C)=C1C3(C)C)[C@]1(OC(C)=O)CO[C@@H]1C[C@@H]2O [PACLITAXEL] | – | – | Active | – | – | – | – | – | – | – | – | – | – | – | 53 | 19 | 28 |
